Values without a mark were called inactive. Results filed as inconclusive are left out. Activity calls are given as the source filed them.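 How the source made its calls, unless noted: active means cell viability at or below a set limit in both duplicate runs, the limit being the all-compound median minus 4 SD (cut at about 23% in these data, passing the limit was not always enough); inconclusive means no clear call, values can overlap the other calls; inactive means the rest.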
Assays:
[1] = S. cerevisiae growth inhibition in permissive medium (OD615), pilot counter-assay for S. cerevisiae lifespan shortening project, permissive growth control (AID 705;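 active means growth inhibition above 25% in both replicates, a cutoff set 3 SD above the mean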); settings: OD615, 24 h, at 10 µM, active compounds read high
Summary of the method: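 Material: engineered DeaD yeast; Compound: one dose 10 µM, DMSO 0.25% final; Detection: absorbance (optical density) at 615 nm; Buffer or medium: permissive raffinose/galactose medium; Timing: 24 h exposure, 30 °C.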

[2] = S. cerevisiae growth inhibition in restrictive medium, OD615, pilot screen, restrictive growth control, yeast lifespan reduction project (AID 706;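 active means growth inhibition above a set limit, 3 SD over mean compound inhibition, in both replicates, cut at about 43% in these data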;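 further: modified DeaD lifespan yeast strain shifted to restrictive glucose medium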); settings: OD615, 48 h, at 10 µM, active compounds read high
Summary of the method: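 Buffer or medium: restrictive glucose medium (CSMM-D); test system: modified S. cerevisiae; doses: single dose of 10 µM compound final, 0.25% DMSO; schedule: 48 h compound exposure at 30 °C; detection: absorbance (optical density) measured at 615 nm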

[3] = doxorubicin toxicity protection in MRP-1 cells – H69AR cells, CellTiter-Glo, duplicate, MRP-1 activator project, pilot screen (AID 807;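 active means viability increase at or above a cutoff of the median across tested compounds plus 3 SD, cut at about 8.5% in these data, passing the limit was not always enough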;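 further: compound pretreatment 18-22 h then 72 h combined with doxorubicin; 0% = doxorubicin alone and 100% = vehicle without doxorubicin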); settings: H69AR viability with doxorubicin, CellTiter-Glo luminescence; at 10 µM; active compounds read high
[4] = viability of HCT116 without oncogenic beta-catenin – human colon tumor cells, pilot screen (AID 823); settings: HCT116 beta-catenin knockout viability, CellTiter-Glo, 60 h; at 10 µM; active compounds read low;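 further: 0% = wells killed by 20 µM Hyamine and 100% = untreated DMSO cell wells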
[5] = viability of PTEN-null HCT116 cells – cell-based, HCT116 clonal line, CellTiter-Glo, pilot screen (AID 824;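 active means viability at or below 27.92% in each of two runs, the all-compound median minus 4 SD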;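 further: 0% = 20 µM Hyamine control and 100% = vehicle cell control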); settings: HCT116 PTEN-deleted viability, 60 h, at 10 µM, active compounds read low
[6] = RAM pathway blockade in budding yeast – dse1pr::URA3 reporter, 5-FOA selection, pilot screen (AID 869;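 active means inhibition over a set limit, the all-compound mean plus 3 SD, in both replicate runs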;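 further: 0% = DMSO wells with no growth and 100% = 10 µM 1-NA-PP1 with full growth; RAM network block rescues cells from 5-FOA so hits raise OD615 growth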); settings: S. cerevisiae dse1pr::URA3 5-FOA growth, OD615, 2 d; at 10 µM; active compounds read high; strain carries analog-sensitive mutant Cbk1 kinase
[7] = RAM signaling pathway blockade in yeast – S. cerevisiae, Pdr1DBD-CYC8 efflux-inhibited sensitized strain, primary screen (AID 1298;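 active means RAM network inhibition above 8.4% in each of two replicates, 3 SD over the compound average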;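 further: 0% = DMSO untreated cells without growth and 100% = 10 µM 1-NA-PP1 full growth; higher means more yeast growth rescued from 5-FOA killing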); settings: S. cerevisiae cbk1-as DSE1-URA3 strain, 5-FOA growth OD615, 2 d; at 50 µM; active compounds read high

Row | SMILES | growth inhibition [1] [%] | growth inhibition [2] | viability increase [3] [%] | viability [4] | viability [5] | inhibition [6] [%] | RAM network inhibition [7] [%]
1 | Cc1cc(Nc2ccc(F)cc2F)n2ncnc2n1 | -1.61 | 6.47% | -1.6 | 96.5% | 97.8% | 1.35 | 1.04
2 | Nc1ccc(Nc2ccccc2)c(Cl)c1 | -1.62 | 19% | -7.58 | 94.7% | 97.8% | 2.79 | 4.55
3 | Cc1ccc(CC2CC(=O)N(c3cc(C)on3)C2=O)cc1 (stereo unspecified) | -17.8 | -19.9% | 0.79 | 100% | 94% | 1.73 | -0.79
4 | CCCCn1c(=O)cc(N2CCOCC2)[nH]c1=O | -16.3 | -20.6% | 0.83 | 99.7% | 94.3% | 1.04 | -0.95
5 | CCOC(=O)N1CCN(c2c(Nc3ccc4c(c3)OCCO4)c(=O)c2=O)CC1 | 4.17 | 4.07% | -1.02 | 105% | 105% | 1.1 | 2.05
6 | CCC(=O)N1CC2(C)CN(C(=O)CC)CC(C)(C1)C2 | -6.27 | -24.9% | -0.75 | 95.3% | 97% | 1.59 | -0.16
7 | Cc1ccc(NC(=O)C2CCCN(S(=O)(=O)c3ccc4c(c3)oc(=O)n4C)C2)nc1 (stereo unspecified) | -7.92 | -2.67% | -0.05 | 101% | 101% | 1.09 | -2.07
8 | Nc1nc(SCC(=O)NCCCO)nc2sc3c(c12)CCC3 | -8.84 | -4.31% | -1.44 | 96.1% | 94% | 1.44 | 0.31
9 | O=C(CSc1ncnc2c1oc1ccccc12)NCc1ccc(F)cc1 | -0.505 | -4.67% | -3.33 | 68.6% | 81% | -0.055 | -2.13
10 | CC(c1ccccc1)N1CNc2c(c(=O)n(C)c(=O)n2C)C1 (stereo unspecified) | -8.04 | 2.52% | -1.82 | 94.3% | 92.2% | 0.02 | 0.77
11 | O=C(c1ccc(S(=O)(=O)N2CCOCC2)cc1)N1CCN(c2ccccc2)CC1 | -12.5 | 2.02% | 0.13 | 93.7% | 101% | 1.82 | 1.64
12 | O=C(Nc1ccc(F)cc1)C1CCCN(S(=O)(=O)c2cccc3cccnc23)C1 (stereo unspecified) | -10.2 | -7.79% | -0.85 | 80.8% | 80.3% | 2.16 | 7.62
13 | COc1cc(NC(=O)CCCC(=O)OCC(F)(F)C(F)F)nc(OC)n1 | -5.42 | -21.7% | -0.22 | 102% | 98.9% | 1.37 | 0.92
14 | O=C(NCCCc1ccccc1)C1CCN(c2nnc(-n3cccc3)s2)CC1 | -1.03 | 0.98% | 3.79 | 93.3% | 97% | 0.175 | 5.38
15 | O=C(CN1CCN(Cc2ccccc2Cl)C1=O)NCC1CCCO1 (stereo unspecified) | 4.72 | -0.62% | -2.68 | 97.2% | 95.5% | 0.35 | 1.49
16 | COCCCNC(=O)c1ccccc1Oc1ccccc1 | -8.28 | -2.05% | -1.39 | 96.3% | 97% | 1.46 | 1.58
17 | O=C(Nc1cccc(F)c1)c1ccc(S(=O)(=O)N2CCCC2)cc1 | -3.88 | 0% | 1.26 | 101% | 97% | 1.78 | -0.43

Row | SMILES | growth inhibition [1] [%] | growth inhibition [2] | viability increase [3] [%] | viability [4] | viability [5] | inhibition [6] [%] | RAM network inhibition [7] [%]
18 | COc1ccc(NC(=O)NCCCN2CCCC2=O)cc1 | -2.73 | 8.62% | 0.12 | 105% | 103% | 0.945 | -0.16
19 | Cc1nccc2[nH]c(=O)c(C(=O)NC3CCN(Cc4ccccc4)CC3)cc12 | -0.105 | -8.34% | -3.81 | 104% | 93.9% | 1.82 | 7.9
20 | CC(=O)c1ccc(OCC(O)CN2C(C)(C)CC(O)CC2(C)C)cc1 (stereo unspecified) | -16.9 | -12.3% | 1.37 | 105% | 96.8% | 1.66 | 7.12
21 | O=C1c2ccccc2C(Nc2cccnc2)N1Cc1ccc2c(c1)OCO2 (stereo unspecified) | 7.46 | 3.33% | -2.21 | 94.1% | 104% | 0.205 | 1.74
22 | Cc1onc(-c2ccccc2)c1C(=O)Nc1ccc2c(c1)OCCO2 | -5.44 | -6.46% | -0.35 | 96.6% | 94.9% | 2.96 | 2.34
23 | Cc1ccc(Sc2oc(/C=N/n3cnnc3)cc2Br)cc1 | 0.63 | 4.41% | -7 | 6.77% (active) | 6.87% (active) | 1.4 | 3.27
24 | Cc1ccc(S(=O)(=O)N(C)CCCC(=O)N2CCOCC2)cc1 | -17.3 | -6.47% | -1.27 | 101% | 96.1% | 1.17 | 3.03
25 | CC(C)(C)C1(C)OC(C(N)=O)C(C(N)=O)O1 (stereo unspecified) | -7.22 | -1.06% | 0.03 | 98.2% | 95.7% | 0.785 | 1.14
26 | CCOC(=O)c1ccccc1NC(=O)CN(c1ccccc1OCC)S(C)(=O)=O | 2.85 | 1.95% | -1.57 | 96.4% | 98% | 1.1 | 2.46
27 | O=C(C1CCCN(S(=O)(=O)c2ccccc2)C1)N1CCCCCC1 (stereo unspecified) | -1.18 | 0% | -1.36 | 79.6% | 94.3% | 1.79 | 4.15
28 | Cc1nnc(-c2ccccc2)c[n+]1[O-] | -6.06 | -14.7% | -2.16 | 101% | 95.2% | 0.98 | 0.63
29 | O=C(CCc1nc2ccccc2[nH]1)N1CCN(C(=O)c2ccco2)CC1 | -9.21 | -5.44% | -0.98 | 101% | 96.7% | 0.87 | 1.88
30 | CCc1cc2c(=O)c(-c3nc4ccccc4[nH]3)coc2c(CN2CCCC(C)C2)c1O (stereo unspecified) | -3.79 | 12.3% | -0.47 | 103% | 92.8% | -0.17 | 0.56
31 | Cc1ccc(C(=O)CSC2=NC(N)=C(C#N)C3(CCCCC3)C2C(N)=O)cc1 (stereo unspecified) | 17.7 | 51% (active) | -4.6 | 89.6% | 97.6% | 0.27 | 9.3
32 | CCOC(=O)c1nc2ccccc2s1 | -4.63 | -15.7% | -2.72 | 99.2% | 97.4% | 1.02 | 1.61
33 | CCOC(=O)C1=C(O)CSC1=Nc1ccc(Cl)cc1 | -7.6 | -10.1% | -1.62 | 107% | 99.8% | 1.17 | 7.14
